Key:
Assay type in all cases: functional
[1] = system: Jurkat; assay: Cytotoxicity against human Jurkat cells assessed as cell viability at 2 uM after 24 hrs by MTT assay relative to control; details: read-out: Activity
Summary of the method: (§1)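 Suspension lines grown in α-MEM plus 10% FBS and penicillin-streptomycin, 37 °C, 5% CO2. Seeded at 30,000 cells/well in phenol-red-free α-MEM and rested 15 h. Exposed to 10 µM, or 2 µM in the lower-dose repeat, at 1% DMSO final for 24 h. 5 mg/ml MTT added directly for 3 h at 37 °C. Plates spun, formazan dissolved in DMSO, OD read at 550 nm. Viability relative to vehicle.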

[2] = system: HeLa; assay: Cytotoxicity against human HeLa cells assessed as cell viability at 10 uM after 24 hrs by MTT assay relative to control; details: read-out: Activity
Summary of the method: (§2)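 Adherent lines in DMEM plus 10% FBS and penicillin-streptomycin, 37 °C, 5% CO2, lifted with Accutase. Seeded at 500–10,000 cells/well and rested 15 h. Compounds from 10 mM DMSO stocks dosed at 10 µM final, 1% DMSO final, n = 5, for 24 h. Medium then swapped for 1 mg/ml MTT in phenol-red-free medium for 3 h at 37 °C. Formazan dissolved in DMSO, OD read at 550 nm. Viability normalised to 1% DMSO vehicle control.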

[3] = system: JeKo-1; assay: Cytotoxicity against human JeKo1 cells assessed as cell viability at 2 uM after 24 hrs by MTT assay relative to control; details: JeKo-1, 24 h, read-out: Activity; summary of the method: as §1
[4] = system: SK-MEL-2; assay: Cytotoxicity against human SK-MEL-2 cells assessed as cell viability at 10 uM after 24 hrs by MTT assay relative to control; details: SK-MEL-2, 24 h, read-out: Activity; summary of the method: as §2
[5] = system: Jurkat; assay: Cytotoxicity against human Jurkat cells assessed as cell viability at 10 uM after 24 hrs by MTT assay relative to control; details: read-out: Activity; summary of the method: as §1
[6] = system: SK-N-MC; assay: Cytotoxicity against human SK-N-MC cells assessed as cell viability at 10 uM after 24 hrs by MTT assay relative to control; details: read-out: Activity; summary of the method: as §2
[7] = system: Jurkat; assay: Cytotoxicity against human Jurkat cells assessed as cell viability after 24 hrs by MTT assay; details: read-out: LC50 (the source's name)
Summary of the method: (§3)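 Suspension cells grown in α-MEM with 10% FBS and penicillin-streptomycin, seeded at 30,000 cells/well in phenol red-free medium and held 15 h before treatment. Compounds diluted from 10 mM DMSO stocks, final 1% DMSO, for 24 h. MTT (5 mg/ml stock) added directly for 3 h at 37 °C, then centrifugation, DMSO solubilization, OD 550 nm. LC50 from dose-response curves normalized to vehicle.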

[8] = system: A549; assay: Cytotoxicity against human A549 cells assessed as cell viability at 10 uM after 24 hrs by MTT assay relative to control; details: A549, 24 h, read-out: Activity; summary of the method: as §2
[9] = system: SJSA-1; assay: Cytotoxicity against human SJSA1 cells assessed as cell viability at 10 uM after 24 hrs by MTT assay relative to control; details: SJSA-1, 24 h, read-out: Activity; summary of the method: as §2
[10] = system: HCT-116; assay: Cytotoxicity against human HCT116 cells assessed as cell viability at 10 uM after 24 hrs by MTT assay relative to control; details: HCT-116, 24 h, read-out: Activity; summary of the method: as §2
[11] = system: JeKo-1; assay: Cytotoxicity against human JeKo1 cells assessed as cell viability at 10 uM after 24 hrs by MTT assay relative to control; details: JeKo-1, 24 h, read-out: Activity; summary of the method: as §1
[12] = system: MDA-MB-231; assay: Cytotoxicity against human MDA-MB-231 cells assessed as cell viability after 24 hrs by MTT assay; details: MDA-MB-231, 24 h, read-out: LC50 (the source's name)
Summary of the method: (§4)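 Adherent cells grown in DMEM with 10% FBS and penicillin-streptomycin, dissociated with Accutase, seeded at 500–10,000 cells/well and held 15 h before treatment. Compounds diluted from 10 mM DMSO stocks, final 1% DMSO, for 24 h at 37 °C, 5% CO2. Medium replaced with 1 mg/ml MTT for 3 h, formazan dissolved in DMSO, OD 550 nm. LC50 from dose-response curves normalized to 1% DMSO vehicle.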

[13] = system: SK-N-MC; assay: Cytotoxicity against human SK-N-MC cells assessed as cell viability after 24 hrs by MTT assay; details: read-out: LC50 (the source's name); summary of the method: as §4
[14] = system: SK-MEL-2; assay: Cytotoxicity against human SK-MEL-2 cells assessed as cell viability after 24 hrs by MTT assay; details: SK-MEL-2, 24 h, read-out: LC50 (the source's name); summary of the method: as §4
[15] = system: PC-3; assay: Cytotoxicity against human PC3 cells assessed as cell viability after 24 hrs by MTT assay; details: PC-3, 24 h, read-out: LC50 (the source's name); summary of the method: as §4
[16] = system: MDA-MB-231; assay: Cytotoxicity against human MDA-MB-231 cells assessed as cell viability at 10 uM after 24 hrs by MTT assay relative to control; details: MDA-MB-231, 24 h, read-out: Activity; summary of the method: as §2
[17] = system: PC-3; assay: Cytotoxicity against human PC3 cells assessed as cell viability at 10 uM after 24 hrs by MTT assay relative to control; details: PC-3, 24 h, read-out: Activity; summary of the method: as §2
[18] = system: JeKo-1; assay: Cytotoxicity against human JeKo1 cells assessed as cell viability after 24 hrs by MTT assay; details: JeKo-1, 24 h, read-out: LC50 (the source's name); summary of the method: as §3
[19] = system: HCT-116; assay: Cytotoxicity against human HCT116 cells assessed as cell viability after 24 hrs by MTT assay; details: HCT-116, 24 h, read-out: LC50 (the source's name); summary of the method: as §4
[20] = system: HeLa; assay: Cytotoxicity against human HeLa cells assessed as cell viability after 24 hrs by MTT assay; details: read-out: LC50 (the source's name); summary of the method: as §4
[21] = system: SJSA-1; assay: Cytotoxicity against human SJSA1 cells assessed as cell viability after 24 hrs by MTT assay; details: SJSA-1, 24 h, read-out: LC50 (the source's name); summary of the method: as §4
[22] = system: A549; assay: Cytotoxicity against human A549 cells assessed as cell viability after 24 hrs by MTT assay; details: A549, 24 h, read-out: LC50 (the source's name); summary of the method: as §4

| Structure (SMILES) | viability at 2 µM [1] [%] | viability at 10 µM [2] [%] | viability at 2 µM [3] [%] | viability at 10 µM [4] [%] | viability at 10 µM [5] [%] | viability at 10 µM [6] [%] | CC50 [7] [µM] | viability at 10 µM [8] [%] | viability at 10 µM [9] [%] | viability at 10 µM [10] [%] | viability at 10 µM [11] [%] | CC50 [12] [µM] | CC50 [13] [µM] | CC50 [15] [µM] | viability at 10 µM [16] [%] | viability at 10 µM [17] [%] | CC50 [18] [µM] | CC50 [19] [µM] | CC50 [20] [µM] | CC50 [21] [µM] | further results |
| --- | --- | --- | --- | --- | --- | --- | --- | --- | --- | --- | --- | --- | --- | --- | --- | --- | --- | --- | --- | --- | --- |
| C=C1C(=O)O[C@@H]2[C@H]3O[C@]3(C)CC/C=C(/C)[C@@H](OC(=O)c3cc(C(F)(F)F)cc(C(F)(F)F)c3)C[C@@H]12 | 53.1 | 32 | 73.3 | 14.8 | 5 | 3 | 1.2 | 82.5 | 88.2 | 54.4 | 4.1 | 3.8 | 4.7 | 3.1 | 3.6 | 2.2 | 1.2 |  |  |  | CC50 [14]: 2.6 µM |
| C=C1C(=O)O[C@@H]2[C@H]3O[C@]3(C)CC/C=C(/COC(=O)Nc3ccc([N+](=O)[O-])cc3)CC[C@@H]12 | 79 | 5.4 | 80 | 40.4 | 0 | 23.3 |  | 60 | 44.5 | 1.6 | -0.1 |  |  | 5.7 | 41.3 | 17.7 |  | 7.8 | 1.7 |  |  |
| C=C1C(=O)O[C@@H]2[C@H]3O[C@]3(C)CC/C=C(/C)[C@@H](OC(=O)c3ccc(C(F)(F)F)cc3C(F)(F)F)C[C@@H]12 | 83.2 | 10.7 | 105 | 61.4 | 0 | 11.5 |  | 33.7 | 26.5 | 20.8 | 5.7 | 5.7 | 5.7 | 5.3 | 19.2 | 6.4 |  |  | 2.1 |  |  |
| C=C1C(=O)O[C@@H]2[C@H]3O[C@]3(C)CC/C=C(/COC(=O)c3ccc(C(F)(F)F)cc3C(F)(F)F)CC[C@@H]12 | 89 | 11.3 | 80.9 | 62 | 0 | 18.7 |  | 45.1 | 17.8 | 15.1 | -2.2 |  | 5.6 | 6.7 | 20.7 | 4 |  | 8.2 | 2.9 | 7.7 |  |
| C=C1C(=O)O[C@@H]2C3O[C@]3(C)CC/C=C(\C)CC[C@@H]12 (stereo not given in full) | 100 | 35 | 100 | 95.8 | 70.3 | 30 | 16.9 | 85 | 100 | 104 | 47.5 | 18.3 | 4.7 | 20.5 | 67 | 82.6 | 10 | 18 | 9 | 42.4 | CC50 [22]: 29.7 µM; CC50 [14]: 24.9 µM |
| C=C1C(=O)O[C@@H]2[C@H]3O[C@]3(C)CC/C=C(/COC(=O)c3cc(C(F)(F)F)cc(C(F)(F)F)c3)CC[C@@H]12 | 70 | 3.9 | 64.3 | 28.6 | 5.7 | 3.2 | 1.9 | 29.6 | 23.1 | 15.5 | 4.8 | 6.2 | 0.6 | 4.7 | 8 | 3.7 | 1.7 | 5.7 | 1.5 | 6.4 | CC50 [22]: 4.9 µM |
| C=C1C(=O)O[C@@H]2[C@H]3O[C@]3(C)CC/C=C(/C)[C@@H](OC(=O)Nc3cc(C(F)(F)F)cc(C(F)(F)F)c3)C[C@@H]12 | 68.9 | 20.2 | 76.4 | 57 | 0 | 18.5 | 2.8 | 54.3 | 68.2 | 10.8 | -1 | 7.2 |  |  | 16.7 | 38.7 | 3.5 | 7.9 |  |  |  |

Reference: ChEMBL document CHEMBL4219033, “Anticancer activity profiling of parthenolide analogs generated via P450-mediated chemoenzymatic synthesis” (2018)
